Screens deposited in PubChem BioAssay by several laboratories.
HTR1E antagonist: 5-HT1E (human) receptor antagonism; P28566; 0.99% of 65,000 active; CHO 5-HT1E Ga15 NFAT-bla reporter, FRET, antagonist; inhibition, % at 6 µM; AID 571;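 active = inhibition above a set limit, the mean inhibition across every tested compound plus 3 SD, cut at about 29% in these data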;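 note: signal is the 460 over 535 nm emission ratio of beta-lactamase substrate; 0% = agonist plus DMSO wells and 100% = wells without agonist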
S1P3 agonist: agonists of human S1P3 receptor; AID 373; S1P3 NFAT-BLA reporter cells, agonism, FRET ratio; relative to 1 µM S1P, basal subtracted; 0.1% of 60,000 active; Q99500; activation, % at 4.5 µM;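 active = activation above the screen-wide mean plus 3 SD, cut at about 4.5% in these data, passing the limit was not always enough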
Target sequence (Q99500 whole entry, looked up): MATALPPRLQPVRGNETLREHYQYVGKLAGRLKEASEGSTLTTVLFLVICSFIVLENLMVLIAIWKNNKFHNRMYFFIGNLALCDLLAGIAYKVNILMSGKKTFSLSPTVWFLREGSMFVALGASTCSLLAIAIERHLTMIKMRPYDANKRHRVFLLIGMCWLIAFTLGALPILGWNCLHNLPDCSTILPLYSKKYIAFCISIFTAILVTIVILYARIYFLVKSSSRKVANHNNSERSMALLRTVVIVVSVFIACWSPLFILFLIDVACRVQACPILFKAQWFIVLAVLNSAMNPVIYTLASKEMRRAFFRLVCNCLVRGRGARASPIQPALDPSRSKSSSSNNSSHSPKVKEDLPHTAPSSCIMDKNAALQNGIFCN
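Material: Human S1P3 NFAT-BLA reporter CHO cells | Incubation: Overnight plating, 4 h compound 37 °C, 2 h substrate RT | Signal: FRET β-lactamase substrate fluorescence, excitation 405 nm, 460/535 nm emission ratio, background-subtracted | Compound: 4.5 µM final, single dose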
5-HT1A blocker: antagonists of human 5-HT1a serotonin receptor; P08908; CHO 5-HT1a Ga15 NFAT-bla reporter, antagonist mode; inhibition, % at 10 µM; 0.68% of 62,000 active; AID 612;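 active = inhibition above the mean of all tested compounds plus 3 SD, cut at about 43% in these data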;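 note: receptor stimulated by 5-CT agonist at 100 nM near EC80; beta-lactamase reporter measured by ratiometric fluorescence of a cleavable substrate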
HTR1E agonist: 5-HT1E (human) receptor agonism | P28566 | CHO 5-HT1E Ga15 NFAT-bla reporter, FRET; 0% DMSO wells, 100% control agonist wells | activation, % at 6 µM | 0.69% of 65,000 active | AID 574;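 active = activation above a set limit, the screen-wide mean activation plus 3 SD, cut at about 8.5% in these data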;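 note: 100% = positive control agonist at 1 µM giving full maximal response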
E coli RNAP: Escherichia coli RNA polymerase inhibition; E. coli RNA polymerase, fluorescence transcription assay; inhibition, %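 (tested at 10 µM)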; 0.2% of 62,000 active; in the data active = inhibition above about 20%;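 note: 0% = enzyme without compound and 100% = no enzyme blank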
HTR1A agonist: 5-HT1a (human) receptor agonism. CHO 5-HT1a Ga15 NFAT-bla reporter, FRET ratio; 0% basal, 100% maximal reference agonist. P08908. 0.56% of 65,000 active. AID 567. activation, % at 10 µM;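 active = activation above the screen-wide mean activation plus 3 SD, cut at about 19% in these data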;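 note: 0% = DMSO wells and 100% = 5-CT at EC100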
* = called active by the depositor; . = not tested or not shown. Rows were chosen to be rich in hits. Some 2.6% of all compounds tested hit in one or more screens of this group.

SMILES | HTR1E antagonist | S1P3 agonist | 5-HT1A blocker | HTR1E agonist | E coli RNAP | HTR1A agonist
CC1(C)CC(=O)C2=C(C1)NC(SCC(=O)Nc1ccccc1)=C(C#N)C2c1ccco1 (centres undefined) | 33* | -1 | 38 | 0 | 4 | -2
O=S(=O)(c1ccc2ccccc2c1)n1cnc2ccccc21 | 8 | 0 | 6 | 0 | 7 | -3
CC1(C)Cc2c(C#N)c(NCc3ccco3)nc(-c3ccco3)c2CO1 | -3 | 2 | . | 11* | -9 | 54*
CCN(CC)c1ccc(NC(=O)C2CCCN(S(=O)(=O)c3cccnc3)C2)c(C)c1 (centres undefined) | 32* | -1 | -4 | 0 | 5 | 0
CCCCC(=O)NC(Nc1nc(C2CC2)cs1)(C(=O)OCC)C(F)(F)F (centres undefined) | 11 | 5.3* | 16 | 0 | 6 | 0
Cc1ccccc1N1CCN(Cc2cccc(C(=O)O)c2)CC1 | 4 | -1 | 8 | 22* | 0 | 0
COc1ccccc1NC1SC(=O)N(c2ccccc2)C1=O (centres undefined) | -3 | 0 | -5 | 0 | 10 | 1
CCCCNC(=O)N(C)c1nncnc1C(=O)NC | -3 | 0 | . | 0 | 7 | 1
CCCCNC1C(CC)C(CCC)C(C#N)(C#N)C1(C#N)C#N (centres undefined) | 37* | -1 | 63* | -2 | 3 | -6
COc1ccc(NC(=O)C2CCCN(S(=O)(=O)c3cccnc3)C2)c(OC)c1 (centres undefined) | -1 | 0 | 4 | 1 | -2 | -3
c1ccc(-c2nnc(N3CCOCC3)nc2-c2ccccc2)cc1 | 4 | 31* | 5 | 2 | . | -1
C=CCN(Cc1cc(OC)ccc1OC)S(=O)(=O)N(C)C | -2 | -2 | 7 | -1 | -4 | -1
Cn1cccc1Cc1nnc(SCC(=O)N2CCOCC2)n1CCc1ccccc1 | -7 | 0 | 9 | 1 | 2 | 473*
CCn1c(Cc2ccccc2)nnc1SCC(=O)Nc1ccc2c(c1)OCCO2 | -5 | -1 | -1 | 0 | 6 | 0
CCOC(=O)N1CCC(Nc2c(NCCN3CCN(Cc4ccccc4)CC3)c(=O)c2=O)CC1 | 7 | -1 | 0 | 0 | -9 | 0
CCOc1ccccc1Nc1cc(C)nc2nc(C)nn12 | -3 | 0 | 1 | 0 | 12 | 1
Clc1ccc(Cn2ncc3c(NCc4ccco4)ncnc32)c(Cl)c1 | 39* | -2 | 32 | 0 | 2 | -1
CCCCOc1ccc(C(=O)Nc2ccc(N3CCN(C)CC3)cc2)cc1 | 11 | 0 | 11 | 15* | . | -3
OC(COc1c(F)cc(Br)cc1F)CN1CCN(c2ccc(F)cc2)CC1 (centres undefined) | -7 | 0 | 63* | 2 | 2 | 9
COc1ccc(N2C(=O)CC(N(Cc3ccc(S(N)(=O)=O)cc3)C(C)=O)C2=O)cc1 (centres undefined) | 0 | -2 | . | -1 | -5 | 0
COc1ccc(N2C(=O)CC(n3c(CCCCO)nc4ccccc43)C2=O)cc1 (centres undefined) | -2 | 0 | -6 | 0 | 7 | 0
CCOCC(=O)N1CCc2ccccc21 | 4 | 0 | 6 | 0 | 6 | 24*
CCC1CCCCN1C(=O)CSc1nnc(-c2cccs2)o1 (centres undefined) | 2 | 0 | 4 | 0 | 6 | 28*
O=C(NCc1ccc2c(c1)OCO2)C1CCN(Cc2cnn(-c3ccccc3)c2-n2cccc2)CC1 | 0 | . | -4 | 12* | 8 | 0
CCCCCOc1ccc(C(=O)N(Cc2ccco2)C2CCS(=O)(=O)C2)cc1 (centres undefined) | 9 | -2 | -1 | 0 | 4 | 0
SMILES | HTR1E antagonist | S1P3 agonist | 5-HT1A blocker | HTR1E agonist | E coli RNAP | HTR1A agonist
CCC(NC(=O)Nc1nnc(C(F)(F)F)s1)(C(F)(F)F)C(F)(F)F | 66* | -10 | . | -1 | . | -1
c1ccc(C2=Nn3c(nnc3-c3cc(-c4ccccc4)n[nH]3)SC2)cc1 | 20 | -1 | -14 | 2 | 9 | -2
CN(C)Cc1cc(C(C)(C)c2cc(CN(C)C)c(O)c(CN(C)C)c2)cc(CN(C)C)c1O | -11 | 0 | -10 | 0 | 12 | 75*
Cn1c(=O)[nH]c(=O)c2c1nc(NCc1ccccc1)n2CCCc1ccccc1 | -7 | 1 | -4 | 0 | 5 | -2
O=S(=O)(Nc1ccccc1Cl)c1ccc(F)cc1 | -7 | -1 | 4 | 0 | 4 | -3
CC(C)COC(=O)n1ccc(C(=O)N2CCCCC2)n1 | 3 | -1 | 6 | 0 | -1 | -2
CCOC(=O)c1[nH]c(C)c(C(=O)N2CCc3ccccc32)c1C | 77* | -1 | 51* | -1 | 10 | -3
CC(C)NS(=O)(=O)c1ccc(OCC(N)=O)c(Cl)c1 | -2 | 0 | -1 | 1 | 2 | 2
CN(CCCCCNC(=O)/C=N/O)Cc1ccccc1 | -11 | -4 | . | -1 | -1 | -1
Cn1c(SC2=CS(=O)(=O)c3ccccc32)nc2ccccc21 | 50* | -1 | 74* | 1 | 12 | 0
COc1ccccc1C(=O)N1CCN(Cc2ccc3c(c2)OCO3)CC1 | 2 | -2 | . | 8.8* | 0 | -2
Cc1[nH]c2ccccc2c1NC(=O)CN1CCN(c2cccc(C(F)(F)F)c2)CC1 | -12 | -1 | 14 | 2 | 7 | 4
Cc1c(Cc2ccccc2)c(=O)oc2c(CN(C)C)c(O)c(Cl)cc12 | -9 | 2 | -44 | 8 | -152 | 20*
Cc1ccc(C)c(NC(=O)c2ccc3c(c2)N(Cc2ccc(F)cc2)C(=O)CS3=O)c1 (centres undefined) | 4 | 0 | 4 | 0 | 8 | 47*
COc1ccc(CCNC(=O)CSc2nc(-c3ccco3)cc(C(F)(F)F)n2)cc1 | -1 | -1 | 9 | 0 | 2 | -2
CC(=O)c1c(C)[nH]c(C(=O)N2CCc3ccccc32)c1C | -4 | 0 | -2 | 1 | 9 | 0
CCOC(=O)c1ccc(NC(=O)COC)cc1 | 2 | 0 | -5 | -1 | 12 | 0
CC(=O)Nc1ccccc1OCC(=O)c1cc(C)n(Cc2cccs2)c1C | 5 | -2 | 47* | 0 | -3 | -1
Cn1c(C(=O)N(Cc2ccccc2)Cc2ccccn2)cc2sccc21 | 2 | 0 | 22 | -1 | 2 | 1
COCCN1CCN(c2c(C)c(C)nc3cc(-c4cccc(OC)c4)nn23)CC1 | 2 | . | 3 | 0 | 6 | 1
